Screening data deposited in PubChem BioAssay by several laboratories.
A selection: hits, their analogues and other compounds. The true share with any hit is near 1.2%.
Runt-CBFb FRET = blocks binding of human RUNX1 Runt domain to CBFb. Cerulean-Runt/Venus-CBFb FRET ratio 530/480, 1 h. inhibition, % at 20 µM. 220,000 compounds, 0.46% hits;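 active = inhibition over about 50% at 20 µM in the single-dose screen, limit read from the data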
Target sequence (Q01196 whole entry, looked up, the tested form may be a part): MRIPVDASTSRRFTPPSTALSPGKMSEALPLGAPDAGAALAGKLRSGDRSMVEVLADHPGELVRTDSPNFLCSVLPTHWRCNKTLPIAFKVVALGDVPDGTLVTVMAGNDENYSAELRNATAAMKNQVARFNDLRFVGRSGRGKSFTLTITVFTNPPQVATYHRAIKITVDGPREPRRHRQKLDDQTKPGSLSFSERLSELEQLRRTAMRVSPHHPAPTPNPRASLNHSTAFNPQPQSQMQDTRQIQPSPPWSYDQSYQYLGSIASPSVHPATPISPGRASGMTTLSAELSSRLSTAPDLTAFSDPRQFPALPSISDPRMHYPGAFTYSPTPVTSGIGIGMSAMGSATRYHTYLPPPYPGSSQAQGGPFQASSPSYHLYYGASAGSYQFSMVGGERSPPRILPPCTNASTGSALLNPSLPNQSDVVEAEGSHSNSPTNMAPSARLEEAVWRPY
Target sequence (Q13951 whole entry, looked up, the tested form may be a part): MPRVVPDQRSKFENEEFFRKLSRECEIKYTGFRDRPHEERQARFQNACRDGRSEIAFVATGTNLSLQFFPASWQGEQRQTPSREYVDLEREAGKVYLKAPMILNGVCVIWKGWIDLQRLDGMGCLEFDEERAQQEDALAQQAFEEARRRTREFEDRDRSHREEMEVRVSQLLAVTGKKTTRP
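Assay system: Cerulean-Runt domain fusion protein, energy donor; Signal: fluorescence energy transfer, 422 nm excitation, 530/480 nm emission; Timing: 1 h compound exposure, room temperature; Control set: unlabeled CBFb; Medium: Tris buffer pH 7.5 with salts and BSA; Compound: single test concentration of 20 µM, 1% DMSO final; Probe or stimulus: Venus-CBFb 100 nM.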
Runt-SMMHC FRET = blocks binding of human RUNX1 Runt domain to CBFb-SMMHC. AID 1434. Cerulean-Runt/Venus-CBFb-SMMHC FRET ratio 530/480, 1 h. 220,000 compounds, 0.74% hits. inhibition, % at 20 µM. Q01196+Q13951;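 active = mean inhibition across duplicate retests at 20 µM reaching about 50%, limit read from the data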;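 note: inhibitors lower the FRET ratio by blocking Runt binding to CBFb-SMMHC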
RanGTP-Impb inh = inhibitors of RanGTP-importin-beta interaction, primary screen, biochemical, FRET, CFP-Ran, YFP-importin-beta, homogeneous | cell-free CFP-Ran/YFP-importin-beta FRET ratio | inhibition, % (no concentration beside the values) | 300,000 compounds, 1.1% hits;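 active = more than half of the replicate wells show a fall in the fluorescence ratio signal beyond about 16%, limit read from the data, passing the limit was not always enough; inconclusive = exactly half of the replicate wells pass the set limit; inactive = fewer than half of replicates pass the limit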
CaV13 ICDI inh = Disruptors of the CACNA1D IQ motif to Ca2+-dependent inactivation inhibitor domain association, primary screening, Förster resonance energy transfer in intact living … | HEK cells, CFP/YFP FRET ICDI-IQ, plate reader, 10 min; percent FRET-ratio fall versus neutral wells | inhibition, % at 12.3 µM | 340,000 compounds, 0.098% hits | AID 743397;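 active = mean replicate inhibition of at least 30% and at least 1% of replicates passing that level; inconclusive = only one of the two criteria is met; inactive = neither criterion is met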
A number is an active result; i = inactive; ? = inconclusive; nt = not tested or not shown; + = active, no number.

SMILES	Runt-CBFb FRET	Runt-SMMHC FRET	RanGTP-Impb inh	CaV13 ICDI inh
CC(C)(C)C1CCc2c(sc3c2C(=O)NC(c2ccco2)N3)C1 (centres undefined)	i	i	i	i
CCOCCCNc1nc2c(-c3ccccc3)nnn2c2ccccc12	i	i	33.7	i
Cc1ccc(S(=O)(=O)NC(=O)NCCCN2CCOCC2)cc1	nt	nt	i	i
COc1ccc(CNC(=O)COc2ccc([N+](=O)[O-])cc2)cc1	i	i	37.1	i
COCCNc1oc(/C=C/c2ccccc2)nc1C#N	i	i	i	i
CCc1cc(=O)oc2c(C)c(O)c(CN(C)C)cc12	i	62	38	i
Cc1c(C#N)c(N)nc2c3c(sc12)NC(=O)CC3c1ccc(Cl)cc1 (centres undefined)	i	i	i	nt
COC(=O)C1=C(O)/C(=C\c2cc(C)n(-c3ccccc3F)c2C)N=C1C	nt	i	i	i
O=C(O)c1ccc(N/N=C/c2ccc(-c3ccc(Cl)cc3Cl)o2)cc1	79.8	81.2	88.1	i
COc1ccc2c(c1)O/C(=C\c1sccc1C)C2=O	i	i	29	i
CN(CC(=O)Nc1ccc(S(=O)(=O)N2CCOCC2)cc1)Cc1ccc(F)cc1	nt	nt	nt	i
C=CCN(CC=C)C(=O)c1cccc(OC2CCN(CC(C)(C)C)CC2)c1	nt	nt	?	i
N#Cc1ccc(/C=C\c2nccc3c2[nH]c2ccccc23)cc1	i	i	103	38
C=CCc1c(O)c(CC)cc2c(C)cc(=O)oc12	i	80	62	+
CS(=O)(=O)N(CC(=O)NCc1ccncc1)c1cc(Cl)ccc1Cl	i	i	i	i
CCOc1ccc2c(C)c(Cl)c(=O)oc2c1	i	i	i	i
CC(C)N1CCN(Cc2ccc(-c3ccccc3Cl)o2)CC1CCO (centres undefined)	i	i	nt	i
CCOC(=O)c1cc(Br)c(=O)n2ccccc12	i	i	?	nt
CCn1c(=N)c(S(=O)(=O)c2ccc(C)cc2)cc2c(=O)n3ccccc3nc21	nt	nt	i	i
CCN(CC)CCNc1c2c(c(C#N)c3nc4ccccc4n13)CCCC2	i	61	?	i
O=c1cc(N2CCCCC2)[nH]c(=O)n1C1CCCCC1	i	i	i	i
N#C/C(=C/c1ccc(-c2cc(C(=O)O)cc(C(=O)O)c2)o1)c1nc2ccccc2s1	85	69	i	nt
O=C(Nc1ccc2cn[nH]c2c1)c1c(Cl)cccc1Cl	i	i	i	i
COC(=O)N/N=C/c1ccc(-c2ccc(Cl)cc2Cl)o1	i	i	i	i
Cc1ccc(S(=O)(=O)N2CCN(C(=O)CNC(=O)c3sc4ccccc4c3Cl)CC2)cc1	nt	nt	i	i
SMILES	Runt-CBFb FRET	Runt-SMMHC FRET	RanGTP-Impb inh	CaV13 ICDI inh
O=c1oc2c(CN3CCOCC3)c(O)ccc2c2c1CCC2	i	54.1	nt	i
COc1ccc(CCNC2CC(C)N(C)CC2C)cc1OC (centres undefined)	i	i	27.5	i
CCNC(=S)/N=C(/Nc1ccccc1)Nc1nc(C)cc(C)n1	i	i	?	i
COc1ccc(CCCNC(=O)C2CCC(=O)N(CCc3cccc(F)c3)C2)cc1 (centres undefined)	nt	nt	i	i
Cc1ccc(NC(=O)CSCC(=O)N(C)CC(=O)Nc2cccc3ccccc23)cc1	nt	nt	i	i
CCOC(=O)c1c(NC(=O)CC)sc2c1CCN(Cc1ccccc1)C2	nt	nt	89.0	i
O=[N+]([O-])c1ccc(S(=O)(=O)NCC2COc3ccccc3O2)cc1 (centres undefined)	nt	nt	187	i
CCN(C(=O)Cn1cnc2cc([N+](=O)[O-])ccc2c1=O)C1CCS(=O)(=O)C1 (centres undefined)	i	i	13.8	i
CCOC(=O)c1c(NC(=O)C(C)Sc2cccc[n+]2[O-])sc2c1CCN(Cc1ccccc1)C2 (centres undefined)	111.6	81.1	nt	i
CC(=O)Nc1cccc(N/C=C(\C=O)c2nc3ccccc3o2)c1	i	66.2	i	i
Cc1cc2ccccc2cc1CN1CCOCC1	i	i	i	i
CN1CCc2c(sc3c2C(=O)NC(c2ccccn2)N3)C1 (centres undefined)	99.0	65.3	133.3	i
Cc1ccc(NC(=S)NCC(O)c2ccccc2)c(C)c1 (centres undefined)	nt	nt	i	i
CCOC(=O)c1c(N)sc2c1CCCC2	i	i	i	nt
COCc1[nH]nc2c1C(c1ccc(F)cc1)N(Cc1ccccc1)C2=O (centres undefined)	nt	nt	nt	i
COc1ccccc1C(=O)COC(=O)CCNS(=O)(=O)c1ccc(C)c(C)c1	nt	nt	i	i
COc1cc(-c2c(C(=O)c3ccccc3)[nH]c(N)c2C(=O)NCCc2c[nH]c3ccccc23)ccc1F	nt	nt	nt	i
COCCNc1cc(C)nc2c3c(C)cc(C)nc3nn12	i	73.4	49.8	i
COc1ccc(S(=O)(=O)Cc2ccc(C(=O)N3CCN(Cc4ccccc4)CC3)o2)cc1	i	i	i	58
CC(=O)Nc1ccc(OCCCNC(=O)c2c(-c3ccccc3)noc2C)cc1	i	i	?	i
CC(=O)N1CCN(c2nc3cc4c(cc3nc2NS(=O)(=O)c2ccccc2)OCCO4)CC1	92	i	43	i
COCCN(CCOC)c1cc(C)c(C#N)c2nc3ccccc3n12	52.9	62.6	57.4	i
Cc1ccc(C2NC(=O)c3c(sc4c3CCN(C)C4)N2)o1 (centres undefined)	88.0	71.7	105.7	i
Cc1ccc(CNc2nc(C)nc3sc4c(c23)CCC4)cc1	i	i	25.5	i
NC(=O)[C@@H]1CCCN1Cc1c(C(=O)N2CCN(C3CCCCC3)CC2)nc2ccccn12	nt	nt	112	i
SMILES	Runt-CBFb FRET	Runt-SMMHC FRET	RanGTP-Impb inh	CaV13 ICDI inh
COc1ccc(C(=O)NCCNc2nc3ccc(C)cc3cc2C#N)cc1	nt	nt	65.4	i
CC(C)OC(=O)CSc1nnc2n1C(C)(C)Cc1ccccc1-2	121	132	i	i
COC(=O)c1cc2c(ccc3ccccc32)oc1=O	nt	nt	84.3	i
CCn1nc(NC(=O)C(C)(C)C)c2cc3cccc(C)c3nc21	nt	nt	47	i
CCCCn1c(=NC(=O)c2ccc3c(c2)OCO3)c(C#N)cc2c(=O)n3cccc(C)c3nc21	56.4	i	nt	i
CCOC(=O)c1c[nH]c2nc(C)ccc2c1=O	i	i	24	i
CCOC(=O)/C(C#N)=C/c1c(N2CCCCCC2)nc2ccccn2c1=O	nt	nt	i	i
COc1ccc2oc(=O)c(C(=O)OCc3ccccc3)cc2c1	nt	nt	18.5	i
Cc1ccc(/C=C/C(=O)Nc2cccnc2)o1	i	i	i	i
Cc1occc1-c1nnc(SCC(=O)N(C)c2ccccc2)o1	nt	nt	nt	i
Cc1c(O)ccc2c(CN3CCN(CCO)CC3)cc(=O)oc12	i	79	56	i
CCc1nc(SCC(=O)N2CCC(C)CC2)c2c(=O)n(C)c(=O)n(C)c2n1	i	i	i	i
CCOC(=O)/C(C#N)=C1/C=CN(c2ccccc2)C=N1	i	i	i	i
Cc1nn(-c2ccccc2)c2nc(=O)n(-c3ccccc3)cc12	i	i	i	i
Cc1c(C(=O)NCCN(C)C)n(C)c(=O)c2ccccc12	nt	nt	nt	i
Cc1noc(C)c1C(=O)Nc1sc(C)c(-c2ccccc2)c1C#N	i	i	109.7	i
CC(=O)N1c2ccccc2C2(O)N=C(C)SC12 (centres undefined)	i	52	nt	nt
COc1ccc(N2CCN(C3CCCN(C(=O)CCN4CCCCO4)C3)CC2)cc1 (centres undefined)	nt	nt	i	i
